In ChEMBL document CHEMBL1221219, “Selective blockade of 2-arachidonoylglycerol hydrolysis produces cannabinoid behavioral effects” (Nat Chem Biol, 2009):
Activity calls are given as the source filed them. No cut-off for these calls is given here.

Legend:
Mus musculus [1] = experiment: Inhibition of FAAH in C57B1/6J mouse brain membrane at 4 mg/kg, ip after 4 hrs by competitive activity-based protein profiling method relative to control; assay type: functional; conditions: route intraperitoneal
Procedure, shortened: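 Male C57Bl/6J mice (6-8 weeks, 20-26 g) given inhibitor i.p. in 4:1 v/v PEG300:Tween80 at 4 ul g^-1 (4-40 mg kg^-1); vehicle controls. Brain membrane proteomes (1 mg ml^-1 in PBS) labelled with FP-rhodamine (2 μM) for 30 min at room temperature. Readout by SDS-PAGE and in-gel fluorescence scanning, compared with vehicle.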

Mus musculus [2] = experiment: Inhibition of RBBP9 in C57B1/6J mouse brain membrane at 16 mg/kg, ip after 4 hrs by competitive activity-based protein profiling-MudPIT method; assay type: functional, organism-based; parameters: dose 16 mg/kg
Procedure, shortened: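 After i.p. dosing in 4:1 PEG300:Tween80, male C57Bl/6J mice were killed at 4 h. Brain membrane proteomes from treated and vehicle mice were labelled with FP-biotin. Labelled proteins were enriched on avidin, digested on-bead with trypsin and analysed by multidimensional LC-MS. Proteins were identified by SEQUEST, and dosed samples were compared with vehicle.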

SMILES: O=C(Oc1ccc([N+](=O)[O-])cc1)N1CCC(C(O)(c2ccc3c(c2)OCO3)c2ccc3c(c2)OCO3)CC1
- inhibition in vivo at 4 mg/kg (Mus musculus [1]): < 20%
- inhibition (Mus musculus [2]): inactive
